Cneo AK release = causes C. neoformans cell lysis; lysis activity, % at 15 µM; adenylate kinase release luminescence, 4 h; normalised: neutral wells 0, clomiphene wells 100; actives 0.2% (n = 360,000); AID 651654;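 active = mean lysis activity across replicates of at least 80%, whatever share of replicates individually reach that level; inactive = mean lysis activity below 80%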
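Schedule: static 4 h at 37 °C with compound, 1 h detection; system: C. neoformans cells; benchmarks: Clomiphene as positive control; buffer or medium: fresh YPD medium; measure: luminescence rise reflecting yeast cell lysis; measured by: luminescent adenylate kinase detection reagent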
Ecoli rRNA inh = selective bacterial rRNA inhibition in E. coli | AID 720706 | GFP signal change (wild-type ribosome), % (concentration not given with the values) | E. coli WT GFP vs humanized-ribosome RFP mutants, fluorescence, 24 h; active compounds read low; DMSO median 0, no signal -100 | actives 1.6% (n = 350,000);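 active = significant combined selectivity score with lowered wild-type GFP, culture density cut under 30%, mutant RFP and density less affected; inactive = any of these conditions unmet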
CaV13 FRET inh = Primary screen for inhibitors of IQ motif and Ca2+-dependent inactivation inhibitor domain binding in CACNA1D, Förster resonance energy transfer in living cells, …. HEK cells, CFP/YFP FRET ICDI-IQ, plate reader, 10 min; percent FRET-ratio fall versus neutral wells. inhibition, % at 12.3 µM. actives 0.098% (n = 340,000). AID 743397;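 active = mean replicate inhibition of at least 30% and at least 1% of replicates passing that level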
F508del corr = correctors of CFTR F508del function in bronchial epithelial cells. actives 0.36% (n = 350,000). activity (quench increase), % at 7.58 µM. AID 720511. CFBE cells, YFP halide quenching; stimulated with forskolin plus potentiator P3; % fluorescence drop versus neutral controls;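 active = mean added fluorescence quench of at least 8% versus neutral control, with both replicates also reaching 8%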;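 note: cells transiently co-express mutant CFTR-F508del with the halide-sensitive YFP; corrector assay measuring rescue of mutant channel to the surface after 24 h compound exposure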
Of the large screens only hits and unclear results are named; the others gave an inactive call; ! = not active in a repeat. An excerpt weighted towards active compounds, which were near 1.7% of everything screened.

O=C1N[C@H](c2ccccc2)COCc2cn(nn2)CC[C@H]1Cc1ccc(Cl)cc1	none (no result: Cneo AK release, CaV13 FRET inh, F508del corr)
COc1ccccc1NC(=S)NN=C(C)c1ccccn1	F508del corr 8.5 (no result: Cneo AK release)
CC(C)(C)SCCNC(=O)CN(c1ccc(F)cc1)S(=O)(=O)c1ccccc1	Cneo AK release 210
COc1ccc(CC(=O)NCc2ccccc2)cc1OC	none
COC(=O)c1cc2c(c3c4cc(F)ccc4n(S(=O)(=O)c4cccc(C)c4)c13)C(=O)N(Cc1ccccc1OC)C2	none (no result: Cneo AK release)
O=C1C(NS(=O)(=O)c2ccc(Br)cc2)=C(N2CCCCC2)C(=O)c2ccccc21	none
O=C(CCl)N(c1ccccc1)c1c[nH]c2ccccc12	none (no result: Cneo AK release, Ecoli rRNA inh, F508del corr)
Cc1cccc(NC(=O)/C(C#N)=C/c2ccccc2O)n1	none
Cc1ccc(CNC(=O)C2CCN(S(=O)(=O)c3ccc4c(c3)CC(C)N4C(=O)C3CC3)CC2)cc1 (stereo not drawn)	Ecoli rRNA inh -28
O=C(NCC1COc2ccccc2O1)c1ccccc1 (stereo not drawn)	none (no result: Ecoli rRNA inh, F508del corr)
COC(=O)c1cc(NC(=O)CSc2nnc(N)s2)ccc1Cl	Ecoli rRNA inh -22
COc1cc2cc(CN(CCc3cccc(C)c3)C(=S)NCCCN(C)C)c(=O)[nH]c2cc1OC	Ecoli rRNA inh -38.4 (no result: Cneo AK release, F508del corr)
C[C@H](CO)N1C[C@H](C)[C@H](CN(C)C(=O)Nc2ccccc2)OCCCC[C@H](C)Oc2ccc(NS(=O)(=O)c3ccc(F)cc3)cc2C1=O	none (no result: CaV13 FRET inh)
CCCc1nc2oc3ccccc3c(=O)c2c(=O)n1-c1ccc(C)cc1	Ecoli rRNA inh -46
CN1CCN(CC(O)Cn2c3ccccc3c3ccccc32)CC1 (stereo not drawn)	none
O=C(NCCc1ccc(Cl)cc1)c1ccc2[nH]c(=O)c(=O)[nH]c2c1	Ecoli rRNA inh -25
O=C(NCC[C@H]1CC[C@@H](NS(=O)(=O)c2ccc(F)cc2)[C@H](CO)O1)c1ccc2c(c1)OCO2	Cneo AK release 95 (no result: CaV13 FRET inh)
CN(/N=C/c1cc(Cl)ccc1O)C1=NS(=O)(=O)c2ccccc21	Ecoli rRNA inh -21
CCNC(=O)C[C@H]1CC[C@@H]2[C@H](COc3ccc(NS(=O)(=O)c4ccccc4C)cc3C(=O)N2C)O1	none (no result: CaV13 FRET inh)
COc1ccc(CCn2ccc(O)c(Cc3ccc(Cl)cc3)c2=O)cc1OC	Ecoli rRNA inh -29
O=C(O)c1ccc(N/N=C/c2ccc(-c3ccccc3)cc2)cc1	none (no result: Cneo AK release)
O=C(COc1cccc2ccccc12)NNC(=O)Nc1ccccc1	Ecoli rRNA inh -33 (no result: F508del corr)
O=C(Nc1ccc(F)cc1F)Nc1sccc1-c1nc2ccccc2s1	Ecoli rRNA inh -21.6 (no result: Cneo AK release)
Cc1ccc(C2CC(=O)Oc3cc(C)cc(C)c32)cc1 (stereo not drawn)	none
CCc1ccc(CNC(=O)C2CCC(=O)N2C2CCCCC2)cc1 (stereo not drawn)	none (no result: Ecoli rRNA inh, F508del corr)
C[C@H](CO)N1C[C@H](C)[C@H](CN(C)S(=O)(=O)c2ccc(F)cc2)Oc2cc(Br)ccc2S1(=O)=O	none (no result: CaV13 FRET inh, F508del corr)
O=CNc1cc(-c2ccc(C(=O)NC3CC3)cc2)cn2c(-c3ccccc3)cnc12	F508del corr 13.7
COc1ccc(N2CCN(c3ccnc4cc(Cl)ccc34)CC2)cc1	none
O=C(CCn1c(=O)c2sccc2n(Cc2cc(=O)n3ccccc3n2)c1=O)NCc1ccco1	none (no result: Ecoli rRNA inh, F508del corr)
Cc1ccc(CCNC(=O)C(C)n2nc(C)c3c(C)n(-c4ccccc4)nc3c2=O)cc1 (stereo not drawn)	none
COc1cc(C(=O)Nc2ccc(C)cc2)c2ccccc2n1	F508del corr 11
C=C1C(=O)O[C@@H]2[C@H]1[C@@H](OC(=O)/C(C)=C/C)C/C(C)=C\C(=O)/C=C(\C)[C@@H]2O	F508del corr 9.7
COc1cccc(NC(=O)C(=O)N/N=C/c2cc(C)n(-c3ccc(Cl)c(Cl)c3)c2C)c1	Ecoli rRNA inh -18
COc1cccc(NC(=O)Cn2c(CCC(=O)O)ccc2-c2ccc(Cl)cc2)c1	none (no result: Cneo AK release)
COCC#Cc1cnc2c(c1)C(=O)N([C@@H](C)CO)C[C@@H](C)[C@H](CN(C)C(=O)C1CC1)O2	none (no result: CaV13 FRET inh)
COc1ccc(C2N(c3ccccc3)C(=O)C2(F)F)cc1OC (stereo not drawn)	Ecoli rRNA inh -23
COCCNC(=O)C[C@@H]1CC[C@@H]2[C@H](COC[C@H](O)CN2S(=O)(=O)c2ccccc2F)O1	none (no result: CaV13 FRET inh)
COc1ccc(C#Cc2ccc3c(c2)O[C@H](CN(C)C(C)=O)[C@@H](C)CN([C@@H](C)CO)S3(=O)=O)cc1	Cneo AK release 98 (no result: CaV13 FRET inh)
CS(=O)(=O)N1CCC(Oc2ccccc2C(=O)NC2CCOC2)CC1 (stereo not drawn)	none (no result: Cneo AK release)
COc1cc(OC)cc(C(=O)NC(C)c2ccc(Br)cc2)c1 (stereo not drawn)	none
C[C@@H]1CCCCO[C@@H](CN(C)Cc2ccc(C(F)(F)F)cc2)[C@H](C)CN([C@@H](C)CO)C(=O)c2cc(NS(=O)(=O)c3cn(C)cn3)ccc2O1	none (no result: CaV13 FRET inh)
O=C(N[C@H]1CC[C@@H](CCNS(=O)(=O)c2ccc(F)cc2)O[C@H]1CO)c1cnccn1	none (no result: CaV13 FRET inh)
CCC(=O)N1CC2(C1)CN(C(C)=O)[C@@H](CO)c1[nH]c3cc(OC)ccc3c12	none (no result: Cneo AK release, CaV13 FRET inh)
CCOC(=O)N1CCN(CC(O)COCCC23CC4CC(CC(C4)C2)C3)CC1 (stereo not drawn)	none (no result: Ecoli rRNA inh, F508del corr)
COc1ccc(OCC(=O)N/N=C2\CCCCc3ccccc32)cc1	Ecoli rRNA inh -28.9 (no result: Cneo AK release, F508del corr)
Cc1cccc(C(=O)NC(C(=O)Nc2nc(-c3ccccn3)cs2)C(C)C)c1 (stereo not drawn)	Ecoli rRNA inh -35 (no result: Cneo AK release)
CNC[C@@H]1OCCCC[C@@H](C)Oc2ccc(NC(=O)Nc3c(C)noc3C)cc2C(=O)N([C@H](C)CO)C[C@H]1C	none (no result: CaV13 FRET inh)
CCCc1nc2ccccc2c(C(=O)OCC(=O)NCc2ccc3c(c2)OCO3)c1CC	F508del corr 9.0 (no result: Cneo AK release)
Nc1[nH]n2c(=O)cc(-c3ccccc3)nc2c1N=Nc1ccc(S(N)(=O)=O)cc1	Ecoli rRNA inh -23.7 (no result: Cneo AK release)
O=C(CNC(=S)N(Cc1ccccc1F)C1CCCCC1)NCC1CCCO1 (stereo not drawn)	Ecoli rRNA inh -32 (no result: Cneo AK release)
CCNC(=O)C[C@@H]1CC[C@H]2[C@@H](COC[C@@H](O)CN2S(=O)(=O)c2ccccc2F)O1	Cneo AK release 95.0 (no result: CaV13 FRET inh)
Cc1cc(N/N=C/c2ccccc2F)nc(NCc2ccccc2)n1	Ecoli rRNA inh -30 (no result: Cneo AK release)
CO[C@H]1CN(C)C(=O)c2cc(C#N)ccc2OCC[C@H]2CC[C@@H](OC)[C@@H](CN(C)C(=O)[C@@H]1C)O2	none (no result: CaV13 FRET inh, F508del corr)
